Some of the results follow. Unmarked numbers belong to inactive results.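 Rule for the calls: active = at least 50% inhibition in the glucose-6-phosphate dehydrogenase coupled counterscreen; inconclusive = no clear call, values can overlap the other calls; inactive = inhibition below 50%.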
Test system: glucose-6-phosphate dehydrogenase [Leuconostoc mesenteroides]
Assay: coupling enzyme G6PDH activity blockers – biochemical, DPI cherry-picked compounds, single concentration, counter-screen for TbHK1 inhibitor project, confirmation (AID 2516)
Details: purified G6PDH, NADH absorbance, 1 h; at 10 µM; hits give high values
In short: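 Assay system: purified G6PDH enzyme / Quantity: G6PDH enzyme at 0.006 mU/µL final / Doses: one dose, 10 µM / Schedule: enzyme reaction for 1 h at room temperature / Detection: absorbance, mix-and-read, after quench with 50 mM EDTA final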

Compound	inhibition
O=C(CN1C(=O)C2C3C=CC(C3)C2C1=O)NCCc1ccccc1Cl (centres undefined)	-2.31%
CC1(C)CC(=O)C=C(NCCCNC2CCCCC2)C1	2.59%
COC(=O)C1CCN(CC(N)=O)CC1	-9.01%
COc1cccc(/C=N/Nc2ncc(C(F)(F)F)cc2Cl)c1O	-9.42%

From PubChem BioAssay AID2516 (University of Pittsburgh Molecular Library Screening Center, 2010)
